ChEMBL document CHEMBL1795235, “Quercetin diacylglycoside analogues showing dual inhibition of DNA gyrase and topoisomerase IV as novel antibacterial agents” (J Med Chem, 2011)
≈ marks a conversion by molar mass, not a printed value.

Columns and labels:
[1] = test system: Staphylococcus aureus; experiment: Antibacterial activity against methicillin-resistant Staphylococcus aureus OM584 after 24 hrs by microdilution method; assay type: functional; conditions: OM584, 24 h
Method in brief: (§1)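 Broth microdilution in Mueller-Hinton broth with 0.85% NaCl, inoculum about 10^5 CFU per 100 μL. Compounds were diluted in water from 25.6 mg/mL stocks to final 2-fold series of 0.062–128 μg/mL. Plates were incubated 24 h at 35 °C. MIC was the lowest concentration at which all triplicate wells were clear, from three independent determinations.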

[2] = test system: Staphylococcus aureus; experiment: Antibacterial activity against methicillin-susceptible Staphylococcus aureus 209P after 24 hrs by microdilution method; assay type: functional; method in brief: as §1
[3] = test system: Escherichia coli; experiment: Antibacterial activity against Escherichia coli K-12 after 24 hrs by microdilution method; assay type: functional; conditions: K-12, 24 h
Method in brief: (§2)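 Broth microdilution in Mueller-Hinton broth with 0.85% NaCl, inoculum about 10^5 CFU per 100 μL. Compounds diluted from 25.6 mg/mL stocks in water to 2-fold series, final 0.062–128 μg/mL. […] Three independent determinations.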

[4] = test system: Enterococcus; experiment: Antibacterial activity against vancomycin resistant Enterococcus NCTC 12201 after 24 hrs by microdilution method; assay type: functional; conditions: NCTC 12201, 24 h; method in brief: as §1
[5] = test system: Staphylococcus aureus; experiment: Antibacterial activity against methicillin-resistant Staphylococcus aureus OM481 after 24 hrs by microdilution method; assay type: functional; conditions: OM481, 24 h; method in brief: as §1
[6] = test system: Pseudomonas aeruginosa; experiment: Antibacterial activity against Pseudomonas aeruginosa PAO1 after 24 hrs by microdilution method; assay type: functional; conditions: PAO1, 24 h; method in brief: as §2
[7] = test system: Enterococcus; experiment: Antibacterial activity against vancomycin resistant Enterococcus FN-1 after 24 hrs by microdilution method; assay type: functional; conditions: FN-1, 24 h; method in brief: as §1
[8] = test system: Staphylococcus aureus; experiment: Antibacterial activity against methicillin-resistant Staphylococcus aureus N315 after 24 hrs by microdilution method; assay type: functional; conditions: N315, 24 h; method in brief: as §1
[9] = test system: Staphylococcus aureus; experiment: Antibacterial activity against methicillin-resistant Staphylococcus aureus COL after 24 hrs by microdilution method; assay type: functional; method in brief: as §1
[10] = test system: Streptococcus pneumoniae; experiment: Antibacterial activity against Streptococcus pneumoniae R6 after 24 hrs by microdilution method; assay type: functional; conditions: R6, 24 h; method in brief: as §2
[11] = test system: Staphylococcus aureus; experiment: Antibacterial activity against vancomycin-intermediate Staphylococcus aureus Mu50 after 24 hrs by microdilution method; assay type: functional; conditions: Mu50, 24 h; method in brief: as §1
[12] = Inhibition of Staphylococcus aureus DNA Topoisomerase 4-mediated decatenation of kDNA after 30 mins by densitometry
Method in brief: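 Purchased S. aureus topoIV, one unit with 200 ng kDNA, 37 °C, 30 min. Products resolved on 1.0% agarose in TAE. IC50 of decatenation from densitometry by interpolation equation, at least three determinations.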

[13] = Inhibition of Escherichia coli DNA topoisomerase 4 subunit ParC/DNA topoisomerase 4 subunit ParE-mediated decatenation of kDNA by densitometry
Method in brief: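 Purchased E. coli topoIV kit enzyme, one unit with 200 ng kDNA, 37 °C, 30 min. Buffer: 50 mM HEPES-KOH pH 7.6, 5 mM magnesium acetate, 100 mM potassium glutamate, 10 mM DTT, 1 mM ATP, 40% glycerol. Gel on 1.0% agarose in TAE. IC50 of decatenation from densitometry by interpolation equation, at least three determinations.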

[14] = Inhibition of Escherichia coli DNA gyrase assessed as inhibition of pBR322 supercoiling by densitometry
Method in brief: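 One unit of E. coli gyrase with 0.5 μg relaxed pBR322 DNA, 37 °C, 30 min. Stopped with sucrose/EDTA dye, run on 1.0% agarose in TAE. IC50 from densitometry via log-interpolation equation.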

| SMILES | MIC [1] [µg/mL] | MIC [2] [µg/mL] | MIC [3] [µg/mL] | MIC [4] [µg/mL] | MIC [5] [µg/mL] | MIC [6] [µg/mL] | MIC [7] [µg/mL] | MIC [8] [µg/mL] | MIC [9] [µg/mL] | MIC [10] [µg/mL] | MIC [11] [µg/mL] | IC50 [12] [µM] | IC50 [13] [µM] | IC50 [14] [µM] |
| --- | --- | --- | --- | --- | --- | --- | --- | --- | --- | --- | --- | --- | --- | --- |
| CC(=O)OC[C@H]1O[C@@H](Oc2c(-c3ccc(O)c(O)c3)oc3cc(O)cc(O)c3c2=O)[C@H](OC(C)=O)[C@@H](OC(C)=O)[C@H]1OC(C)=O | 32 (≈ 50.6 µM) | 64 (≈ 101 µM) | > 128 | 32 (≈ 50.6 µM) | 32 (≈ 50.6 µM) | > 128 | 32 (≈ 50.6 µM) | 64 (≈ 101 µM) | 128 (≈ 202 µM) | 64 (≈ 101 µM) | 64 (≈ 101 µM) | – | – | – |
| CCOc1ccc(CCC(=O)O[C@H]2[C@H](Oc3c(-c4ccc(O)c(O)c4)oc4cc(O)cc(O)c4c3=O)O[C@H](CO)[C@@H](O)[C@@H]2OC(=O)CCc2ccc(OCC)cc2)cc1 | 2 (≈ 2.45 µM) | 1 (≈ 1.22 µM) | – | 4 (≈ 4.9 µM) | 2 (≈ 2.45 µM) | – | 2 (≈ 2.45 µM) | 1 (≈ 1.22 µM) | 4 (≈ 4.9 µM) | 1 (≈ 1.22 µM) | 1 (≈ 1.22 µM) | 3.02 | > 12 | – |
| Cc1ccc(CCC(=O)O[C@H]2[C@H](Oc3c(-c4ccc(O)c(O)c4)oc4cc(O)cc(O)c4c3=O)O[C@H](CO)[C@@H](O)[C@@H]2OC(=O)CCc2ccc(C)cc2)cc1 | 2 (≈ 2.64 µM) | 1 (≈ 1.32 µM) | – | 4 (≈ 5.29 µM) | 2 (≈ 2.64 µM) | – | 2 (≈ 2.64 µM) | 1 (≈ 1.32 µM) | 4 (≈ 5.29 µM) | 1 (≈ 1.32 µM) | 1 (≈ 1.32 µM) | 2.02 | 11.6 | – |
| CCCc1ccc(C(=O)O[C@H]2[C@H](Oc3c(-c4ccc(O)c(O)c4)oc4cc(O)cc(O)c4c3=O)O[C@H](CO)[C@@H](O)[C@@H]2OC(=O)c2ccc(CCC)cc2)cc1 | 2 (≈ 2.64 µM) | 1 (≈ 1.32 µM) | – | 4 (≈ 5.29 µM) | 2 (≈ 2.64 µM) | – | 2 (≈ 2.64 µM) | 1 (≈ 1.32 µM) | 4 (≈ 5.29 µM) | 1 (≈ 1.32 µM) | 1 (≈ 1.32 µM) | 1.83 | 11.8 | – |
| CC1O[C@H](Oc2c(-c3ccc(O)cc3)oc3cc(O)cc(O)c3c2=O)[C@@H](OC(=O)/C=C/c2ccc(O)cc2)[C@@H](O)[C@@H]1OC(=O)/C=C/c1ccc(O)cc1 (some centres undefined) | 2 (≈ 2.76 µM) | 0.5 (≈ 0.69 µM) | > 128 | 4 (≈ 5.52 µM) | 1 (≈ 1.38 µM) | > 128 | 8 (≈ 11 µM) | 1 (≈ 1.38 µM) | 1 (≈ 1.38 µM) | – | – | 2.7 | – | 3.11 |
| CO[C@@H]1[C@@H](OC(N)=O)[C@@H](O)[C@H](Oc2ccc3c(O)c(NC(=O)c4ccc(O)c(CC=C(C)C)c4)c(=O)oc3c2C)OC1(C)C [NOVOBIOCIN] | 0.25 (≈ 0.408 µM) | 0.13 (≈ 0.212 µM) | 8 (≈ 13.1 µM) | 2 (≈ 3.26 µM) | 0.25 (≈ 0.408 µM) | 8 (≈ 13.1 µM) | > 128 | 0.13 (≈ 0.212 µM) | 0.25 (≈ 0.408 µM) | 0.25 (≈ 0.408 µM) | 8 (≈ 13.1 µM) | – | 0.11 | – |
| O=C(O[C@H]1[C@H](Oc2c(-c3ccc(O)c(O)c3)oc3cc(O)cc(O)c3c2=O)O[C@H](CO)[C@@H](O)[C@@H]1OC(=O)c1ccc(F)cc1)c1ccc(F)cc1 | 2 (≈ 2.82 µM) | 1 (≈ 1.41 µM) | – | 4 (≈ 5.65 µM) | 2 (≈ 2.82 µM) | – | 2 (≈ 2.82 µM) | 1 (≈ 1.41 µM) | 4 (≈ 5.65 µM) | 1 (≈ 1.41 µM) | 1 (≈ 1.41 µM) | 1.21 | 10.8 | – |
| CN[C@H](CC(C)C)C(=O)N[C@H]1C(=O)N[C@@H](CC(N)=O)C(=O)N[C@H]2C(=O)N[C@H]3C(=O)N[C@H](C(=O)N[C@H](C(=O)O)c4cc(O)cc(O)c4-c4cc3ccc4O)[C@H](O)c3ccc(c(Cl)c3)Oc3cc2cc(c3O[C@@H]2O[C@H](CO)[C@@H](O)[C@H](O)[C@H]2O[C@H]2C[C@](C)(N)[C@H](O)[C@H](C)O2)Oc2ccc(cc2Cl)[C@H]1O [VANCOMYCIN] | 0.25 (≈ 0.173 µM) | 0.25 (≈ 0.173 µM) | – | > 128 | 0.25 (≈ 0.173 µM) | – | > 128 | 0.25 (≈ 0.173 µM) | 0.25 (≈ 0.173 µM) | 0.25 (≈ 0.173 µM) | 8 (≈ 5.52 µM) | – | – | – |
| O=C(CCc1ccc(O)cc1)O[C@H]1[C@H](Oc2c(-c3ccc(O)c(O)c3)oc3cc(O)cc(O)c3c2=O)O[C@H](CO)[C@@H](O)[C@@H]1OC(=O)CCc1ccc(O)cc1 | 2 (≈ 2.63 µM) | 1 (≈ 1.31 µM) | – | 4 (≈ 5.26 µM) | 2 (≈ 2.63 µM) | – | 2 (≈ 2.63 µM) | 1 (≈ 1.31 µM) | 4 (≈ 5.26 µM) | 1 (≈ 1.31 µM) | 1 (≈ 1.31 µM) | 1.98 | 11.8 | – |
| O=C(Cc1ccc(F)cc1)O[C@H]1[C@H](Oc2c(-c3ccc(O)c(O)c3)oc3cc(O)cc(O)c3c2=O)O[C@H](CO)[C@@H](O)[C@@H]1OC(=O)Cc1ccc(F)cc1 | 2 (≈ 2.72 µM) | 1 (≈ 1.36 µM) | – | 4 (≈ 5.43 µM) | 2 (≈ 2.72 µM) | – | 2 (≈ 2.72 µM) | 1 (≈ 1.36 µM) | 4 (≈ 5.43 µM) | 1 (≈ 1.36 µM) | 1 (≈ 1.36 µM) | 1.45 | 10.1 | – |
| O=C(CCc1ccc(F)cc1)O[C@H]1[C@H](Oc2c(-c3ccc(O)c(O)c3)oc3cc(O)cc(O)c3c2=O)O[C@H](CO)[C@@H](O)[C@@H]1OC(=O)CCc1ccc(F)cc1 | 2 (≈ 2.62 µM) | 0.25 (≈ 0.327 µM) | – | 1 (≈ 1.31 µM) | 2 (≈ 2.62 µM) | – | 1 (≈ 1.31 µM) | 0.25 (≈ 0.327 µM) | 1 (≈ 1.31 µM) | 0.5 (≈ 0.654 µM) | 1 (≈ 1.31 µM) | 0.69 | 10.4 | – |
| CCn1cc(C(=O)O)c(=O)c2cc(F)c(N3CCNCC3)cc21 [NORFLOXACIN] | 128 (≈ 401 µM) | 0.5 (≈ 1.57 µM) | 0.25 (≈ 0.783 µM) | 4 (≈ 12.5 µM) | 64 (≈ 200 µM) | 0.25 (≈ 0.783 µM) | > 128 | 2 (≈ 6.26 µM) | 1 (≈ 3.13 µM) | 0.25 (≈ 0.783 µM) | > 128 | 3.5 | – | 0.09 |
| CCOc1ccc(C(=O)O[C@H]2[C@H](Oc3c(-c4ccc(O)c(O)c4)oc4cc(O)cc(O)c4c3=O)O[C@H](CO)[C@@H](O)[C@@H]2OC(=O)c2ccc(OCC)cc2)cc1 | 2 (≈ 2.63 µM) | 1 (≈ 1.31 µM) | – | 4 (≈ 5.26 µM) | 2 (≈ 2.63 µM) | – | 2 (≈ 2.63 µM) | 1 (≈ 1.31 µM) | 4 (≈ 5.26 µM) | 1 (≈ 1.31 µM) | 1 (≈ 1.31 µM) | 1.98 | 11 | – |
